Measurements reported in ChEMBL document CHEMBL1123165, “A quantitative structure-activity relationship and molecular graphics analysis of hydrophobic effects in the interactions of inhibitors with alcohol dehydrogenase” (J Med Chem, 1986).

What was measured:
[1] = Partition coefficient (logP); assay type: physicochemical; conditions: octanol/water
Alcohol dehydrogenase = Alcohol dehydrogenase (Equus caballus, UniProt P00327+P00328); test: Inhibitory activity against horse liver alcohol dehydrogenase (ADH)
In short: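 Horse liver ADH crystalline suspension, pelleted (12000g, 3 min) to remove ethanol, redissolved in 0.1 M potassium phosphate pH 7.0, diluted 1:10; 0.004 unit per assay. Reaction started with 5 or 10 mM ethanol, NADH read at 340 nm.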

For `NC(=O)Cc1ccc(OCc2ccc(Br)cc2)cc1`, the logP [1] was 2.97 and the “Log 1/Ki” value (Alcohol dehydrogenase) was 5.7.

With `NC(=O)Cc1ccc(OCc2ccccc2)cc1` the logP [1] was 2.11 and the “Log 1/Ki” value (Alcohol dehydrogenase) was 5.7.

For `CCCCCc1cn[nH]c1`, the logP [1] was 2.96 and the “Log 1/Ki” value (Alcohol dehydrogenase) was 8.6.

With `CCCCCOc1ccc(CNC=O)cc1` the “Log 1/Ki” value (Alcohol dehydrogenase) was 7.52.

With `NC(=O)C(Br)Br` the logP [1] was 0.18 and the “Log 1/Ki” value (Alcohol dehydrogenase) was 2.49.

With `NC(=O)Cc1ccc(I)cc1` the logP [1] was 1.57 and the “Log 1/Ki” value (Alcohol dehydrogenase) was 5.1.

With `NC(=O)Cc1ccc(Cl)cc1` the logP [1] was 1.16 and the “Log 1/Ki” value (Alcohol dehydrogenase) was 4.7.

With `NC(=O)C(Cl)Cl` the logP [1] was -0.03 and the “Log 1/Ki” value (Alcohol dehydrogenase) was 2.19.

In the case of `NC(=O)C(F)F`, the logP [1] is reported as -0.76 and the “Log 1/Ki” value (Alcohol dehydrogenase) is reported as 1.12.

In the case of `CC(C)Oc1ccc(CC(N)=O)cc1`, the logP [1] is reported as 1.3 and the “Log 1/Ki” value (Alcohol dehydrogenase) is reported as 4.1.

For `CCOc1ccc(CC(N)=O)cc1`, the logP [1] was 0.83 and the “Log 1/Ki” value (Alcohol dehydrogenase) was 4.1.

For `CCCOc1ccc(CC(N)=O)cc1`, the logP [1] was 1.5 and the “Log 1/Ki” value (Alcohol dehydrogenase) was 4.6.

In the case of `COc1ccc(CC(N)=O)cc1`, the logP [1] is reported as 0.43 and the “Log 1/Ki” value (Alcohol dehydrogenase) is reported as 4.15.

For `CC(C)CCOc1ccc(CC(N)=O)cc1`, the logP [1] was 2.38 and the “Log 1/Ki” value (Alcohol dehydrogenase) was 5.22.

For `CCCCOc1ccc(CNC=O)cc1`, the “Log 1/Ki” value (Alcohol dehydrogenase) was 7.4.

For `C=C(C)C(N)=O`, the logP [1] was -0.71 and the “Log 1/Ki” value (Alcohol dehydrogenase) was 3.02.

In the case of `NC(=O)Cc1ccc(F)cc1`, the logP [1] is reported as 0.59 and the “Log 1/Ki” value (Alcohol dehydrogenase) is reported as 4.19.

For `CCCCCCc1cn[nH]c1`, the logP [1] was 3.46 and the “Log 1/Ki” value (Alcohol dehydrogenase) was 8.88.

For `NC(=O)C(Cl)(Cl)Cl`, the logP [1] was 0.79 and the “Log 1/Ki” value (Alcohol dehydrogenase) was 2.07.

In the case of `CCCCOc1ccc(CC(N)=O)cc1`, the logP [1] is reported as 2.04 and the “Log 1/Ki” value (Alcohol dehydrogenase) is reported as 5.15.

In the case of `O=CNCc1ccc(OCc2ccccc2)cc1`, the “Log 1/Ki” value (Alcohol dehydrogenase) is reported as 7.82.

For `NC(=O)CCl`, the logP [1] was -0.59 and the “Log 1/Ki” value (Alcohol dehydrogenase) was 2.12.

For `O=CNCc1ccc(O)cc1`, the “Log 1/Ki” value (Alcohol dehydrogenase) was 5.75.

With `CCCCCOc1ccc(CC(N)=O)cc1` the logP [1] was 2.58 and the “Log 1/Ki” value (Alcohol dehydrogenase) was 5.92.

In the case of `CCC(CC)C(N)=O`, the logP [1] is reported as 0.53 and the “Log 1/Ki” value (Alcohol dehydrogenase) is reported as 3.41.

In the case of `CCCc1cn[nH]c1`, the logP [1] is reported as 1.96 and the “Log 1/Ki” value (Alcohol dehydrogenase) is reported as 7.65.

For `NC(=O)Cc1ccc(Br)cc1`, the logP [1] was 1.31 and the “Log 1/Ki” value (Alcohol dehydrogenase) was 4.7.

For `NC(=O)Cc1ccc(OCC2CCCCC2)cc1`, the logP [1] was 3.42 and the “Log 1/Ki” value (Alcohol dehydrogenase) was 6.

In the case of `CCCCCCc1ccc(CNC=O)cc1`, the “Log 1/Ki” value (Alcohol dehydrogenase) is reported as 7.58.

In the case of `C/C=C(\C)C(N)=O`, the logP [1] is reported as -0.21 and the “Log 1/Ki” value (Alcohol dehydrogenase) is reported as 3.15.

In the case of `C/C=C/C(N)=O`, the logP [1] is reported as -0.51 and the “Log 1/Ki” value (Alcohol dehydrogenase) is reported as 2.89.

In the case of `NC(=O)CBr`, the “Log 1/Ki” value (Alcohol dehydrogenase) is reported as 2.24.

For `C=CC(N)=O` [ACRYLAMIDE], the logP [1] was -1.01 and the “Log 1/Ki” value (Alcohol dehydrogenase) was 2.11.

In the case of `Cc1cn[nH]c1` [FOMEPIZOLE], the logP [1] is reported as 0.96 and the “Log 1/Ki” value (Alcohol dehydrogenase) is reported as 6.85.

With `NC(=O)CI` [IODOACETAMIDE] the logP [1] was 0.15 and the “Log 1/Ki” value (Alcohol dehydrogenase) was 2.72.

In the case of `CC(C)C(N)=O` [ISOBUTYRAMIDE], the logP [1] is reported as -0.39 and the “Log 1/Ki” value (Alcohol dehydrogenase) is reported as 3.77.

With `NC(=O)CF` [MONOFLUOROACETAMIDE] the logP [1] was -1.03 and the “Log 1/Ki” value (Alcohol dehydrogenase) was 1.41.

In the case of `CC(C)(C)C(N)=O` [PIVALAMIDE], the logP [1] is reported as 0.15 and the “Log 1/Ki” value (Alcohol dehydrogenase) is reported as 2.46.

In the case of `c1cn[nH]c1` [PYRAZOLE], the logP [1] is reported as 0.26 and the “Log 1/Ki” value (Alcohol dehydrogenase) is reported as 5.73.

For `NC(=O)C(F)(F)F` [TRIFLUOROACETAMIDE], the logP [1] was -0.11 and the “Log 1/Ki” value (Alcohol dehydrogenase) was 1.33.
